Test results published in ChEMBL document CHEMBL4837261, “Optimization of TopoIV Potency, ADMET Properties, and hERG Inhibition of 5-Amino-1,3-dioxane-Linked Novel Bacterial Topoisomerase Inhibitors: Identification of a Lead with In Vivo Efficacy against MRSA” (J Med Chem, 2021).
Values after ≈ are worked out from the molar mass of the structure shown.

Legend:
[1] = tested on: Staphylococcus aureus; test: Antibacterial activity against Staphylococcus aureus ATCC 29213 by CLSI method; assay type: functional
[2] = tested on: Staphylococcus aureus; test: Antibacterial activity against methicillin-resistant Staphylococcus aureus USA300 by CLSI method; assay type: functional
[3] = tested on: Staphylococcus aureus; test: Antibacterial activity against cystic fibrosis isolate Staphylococcus aureus by CLSI method; assay type: functional
[4] = tested on: Staphylococcus aureus; test: Antibacterial activity against Staphylococcus aureus 3527 by CLSI method; assay type: functional
[5] = tested on: Staphylococcus aureus; test: Antibacterial activity against Staphylococcus aureus harbouring GyrA D83N mutant by CLSI method; assay type: functional
[6] = tested on: Streptococcus pyogenes; test: Antibacterial activity against Streptococcus pyogenes isolates by CLSI method; assay type: functional
[7] = tested on: Klebsiella pneumoniae; test: Antibacterial activity against Klebsiella pneumoniae isolates by CLSI method; assay type: functional
[8] = tested on: Enterobacter cloacae; test: Antibacterial activity against Enterobacter cloacae isolates by CLSI method; assay type: functional
[9] = tested on: Escherichia coli; test: Antibacterial activity against Escherichia coli isolates by CLSI method; assay type: functional
[10] = tested on: Enterococcus faecalis; test: Antibacterial activity against vancomycin-resistant Enterococcus faecalis by CLSI method; assay type: functional
[11] = target: T1, DNA gyrase (Staphylococcus aureus) (UniProt P0A0K8+P20831); test: Inhibition of Staphylococcus aureus DNA Gyrase assessed as reduction in supercoiling pBR322 DNA by measuring induction of single strand breaks by ethidium bromide staining based agarose gel electrophoresis; assay type: protein-complex assay; settings: dose 1-100 µM
Outline: (§1)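 Gyrase-mediated cleavage of negatively supercoiled pBR322 ran for 30 min at 37 °C with compound at 0.5–200 μM. Single- and double-strand break products were quantified from gel lane fluorescence, corrected for differential emission of supercoiled versus linear DNA.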

[12] = target: T1, DNA gyrase (Staphylococcus aureus); test: Inhibition of Staphylococcus aureus DNA Gyrase assessed as reduction in supercoiling pBR322 DNA by measuring induction of double strand breaks by ethidium bromide staining based agarose gel electrophoresis; assay type: protein-complex assay; settings: dose 1-100 µM; outline: as §1
[13] = tested on: THP-1; test: Cytotoxicity against human THP-1 cells; assay type: cell-based
Outline: (§2)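 THP-1, HepG2 and HeLa cells were exposed to compound from 128 to 0.0625 μg/mL. IC50 was obtained by nonlinear regression of the inhibition curves.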

[14] = tested on: HepG2; test: Cytotoxicity against human HepG2 cells; assay type: cell-based; outline: as §2
[15] = tested on: HeLa; test: Cytotoxicity against human HeLa cells; assay type: cell-based; outline: as §2
[16] = target: Acetylcholinesterase (Homo sapiens) (UniProt P22303); test: Inhibition of human recombinant acetylcholinesterase receptor expressed in HEK293 cells at 100 uM by spectrophotometry; assay type: cell-based
[17] = target: KCNQ1 (Homo sapiens, UniProt P51787); test: Inhibition of recombinant human KCNQ1 expressed in CHO-K1 cells at 100 uM by automated Qpatch clamp assay relative to control; assay type: ADME, cell-based; settings: CHO-K1 cells expressing recombinant human KCNQ1
[18] = target: T2, Kv4.3 (KCND3) (Homo sapiens, UniProt Q9UK17); test: Inhibition of recombinant human Kv4.3 expressed in human HEK293 cells at 100 uM measured at peak current by automated Qpatch clamp assay relative to control; assay type: ADME, cell-based; settings: HEK293 cells expressing recombinant human Kv4.3
[19] = target: T2, Kv4.3 (KCND3); test: Inhibition of recombinant human Kv4.3 expressed in human HEK293 cells at 100 uM measured at end current by automated Qpatch clamp assay relative to control; assay type: ADME, cell-based; settings: HEK293 cells expressing recombinant human Kv4.3
[20] = target: Nav1.5 (late current) (Homo sapiens, UniProt Q14524); test: Inhibition of recombinant human Nav1.5 late expressed in human HEK293 cells at 100 uM in presence of ATXII by automated Qpatch clamp assay relative to contro; assay type: ADME, cell-based; settings: HEK293 cells expressing recombinant human Nav1.5
[21] = target: Sodium channel protein type 5 subunit alpha (Homo sapiens, UniProt Q14524); test: Activation of recombinant human Nav1.5 late expressed in human HEK293 cells assessed as activation of late current at 100 uM by automated Qpatch clamp assay relative to control; assay type: ADME, cell-based; settings: hek293, 100 µM
[22] = Kinetic solubility of the compound at pH 7.4 buffer; assay type: physicochemical; settings: read-out: Kinetic_solubility
Outline: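 Kinetic aqueous solubility was measured in buffer at pH 7.4.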

[23] = Metabolic stability in CD1 mouse microsomes assessed as half life; assay type: ADME, Microsome
[24] = target: CYP1A2 (Homo sapiens, UniProt P05177); test: Inhibition of CYP1A2 (unknown origin) at 10 uM relative to control; assay type: ADME
[25] = target: CYP2B6 (Homo sapiens, UniProt P20813); test: Inhibition of CYP2B6 (unknown origin) at 10 uM relative to control; assay type: ADME
[26] = target: CYP2C9 (Homo sapiens, UniProt P11712); test: Inhibition of CYP2C9 (unknown origin) at 10 uM relative to control; assay type: ADME
[27] = target: CYP2D6 (Homo sapiens, UniProt P10635); test: Inhibition of CYP2D6 (unknown origin) at 10 uM relative to control; assay type: ADME
[28] = Clearance in ICR (CD-1) mouse at 10 mg/kg, iv measured up to 1440 mins by LC-MS/MS analysis; assay type: ADME, organism-based; settings: in vivo
Outline: (§3)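 Male ICR (CD-1) mice, 22 ± 2 g, given the free base in DMSO/Solutol HS-15/0.9% NaCl (5/5/90, v/v/v), IV at 10 mg/kg or PO at 50 mg/kg; 24 mice per route, three per timepoint. Plasma was taken by cardiac puncture at 3–1440 min (IV) or 10–1440 min (PO), measured by LC-MS/MS, and parameters were derived by noncompartmental analysis.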

[29] = Half life in ICR (CD-1) mouse at 10 mg/kg, iv measured up to 1440 mins by LC-MS/MS analysis; assay type: ADME, organism-based; settings: in vivo; outline: as §3
[30] = AUClast in ICR (CD-1) mouse at 10 mg/kg, iv measured up to 1440 mins by LC-MS/MS analysis; assay type: ADME, organism-based; design: route intravenous, dose 10 mg/kg, time <=1440; settings: in vivo; outline: as §3
[31] = Volume of distribution at steady state in ICR (CD-1) mouse at 10 mg/kg, iv measured up to 1440 mins by LC-MS/MS analysis; assay type: ADME, organism-based; settings: in vivo, read-out: Vdss
Outline: (§4)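 Male ICR (CD-1) mice, 22 ± 2 g, given free base in DMSO/Solutol HS-15/0.9% NaCl (5/5/90) at 50 mg/kg PO or 10 mg/kg IV. Three mice per timepoint, 8 timepoints. Plasma taken by cardiac puncture at 10–1440 min (PO) or 3–1440 min (IV). Measured by LC-MS/MS, with parameters from noncompartmental analysis.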

[32] = Oral bioavailability in ICR (CD-1) mouse at 50 mg/kg measured up to 1440 mins by LC-MS/MS analysis; assay type: ADME, organism-based; settings: in vivo; outline: as §4
[33] = target: Cytochrome P450 2D6 (Homo sapiens, UniProt P10635); test: Inhibition of CYP2D6 (unknown origin); assay type: ADME
[34] = target: Cytochrome P450 2C19 (Homo sapiens, UniProt P33261); test: Inhibition of CYP2C19 (unknown origin); assay type: ADME
[35] = target: Cytochrome P450 2C9 (Homo sapiens, UniProt P11712); test: Inhibition of CYP2C9 (unknown origin); assay type: ADME
[36] = target: Cytochrome P450 2C8 (Homo sapiens, UniProt P10632); test: Inhibition of CYP2C8 (unknown origin); assay type: ADME
[37] = target: Cytochrome P450 2B6 (Homo sapiens, UniProt P20813); test: Inhibition of CYP2B6 (unknown origin); assay type: ADME

## COc1ccc2ncc(F)c(C[C@H](O)[C@H]3OC[C@H](NCc4cc5c(nn4)OCCS5)CO3)c2n1
[1]
  MIC: 0.125 µg/mL (≈ 0.255 µM)
[2]
  MIC: 0.25 µg/mL (≈ 0.511 µM)
[3]
  MIC: 0.125 µg/mL (≈ 0.255 µM)
[4]
  MIC: 0.25 µg/mL (≈ 0.511 µM)
[5]
  MIC: 4 µg/mL (≈ 8.17 µM)
[6]
  MIC50: 0.5 µg/mL (≈ 1.02 µM)
[7]
  MIC50: > 64 µg/mL
[8]
  MIC50: > 64 µg/mL
[9]
  MIC50: > 64 µg/mL
[10]
  MIC50: 0.25 µg/mL (≈ 0.511 µM)
  MIC90: 1 µg/mL (≈ 2.04 µM)
[11]
  Activity: Dose-Dependent Effect
[12]
  Activity: Dose-Dependent Effect
[13]
  IC50: > 125 µM
[14]
  IC50: > 125 µM
[15]
  IC50: > 125 µM
[16]
  inhibition: > 45%
[17]
  inhibition at 100 µM: < 25%
[18]
  inhibition at 100 µM: < 25%
[19]
  inhibition at 100 µM: < 25%
[20]
  inhibition at 100 µM: < 25%
[21]
  Activity: < 25%
[22]
  solubility kinetic: 61.4 µM (≈ 30.1 µg/mL)
[23]
  half-life: 52 min
[24]
  inhibition at 10 µM: > 50%
[25]
  inhibition at 10 µM: > 50%
[26]
  inhibition at 10 µM: > 50%
[27]
  inhibition at 10 µM: > 50%
[28]
  clearance: 69 mL/min/kg
[29]
  half-life: 38 min
[30]
  AUC(0-t) at 24 h: 2400 ng·h/mL
[31]
  Vd: 1 L/kg
[32]
  bioavailability: 49%
[33]
  IC50: > 10 µM
[34]
  IC50: > 10 µM
[35]
  IC50: > 10 µM
[36]
  IC50: > 10 µM
[37]
  IC50: > 10 µM
